Experimental data from different studies.
Each line is one published result; the experiments were not run side by side.
Target: Acetylcholinesterase (ache, Electrophorus electricus, UniProt O42275)
Effect on: enzyme activity
Mode: inhibitor
Method: Ellman

Structure (SMILES)	pH	setting	IC50 [µM]
COc1cc2c(cc1OC)CN(S(=O)(=O)CCc1cn(-c3cnc4ccccc4c3)nn1)CC2			0.028
CC=C1[C@H]2C=C(C)C[C@]1(N)c1cc(O)c(=O)[nH]c1C2			0.53
Cc1c(C(=O)[C@H]2[C@H](c3c[nH]c4ccc(Br)cc34)[C@H]3CCCN3[C@]23C(=O)Nc2ccccc23)cnn1-c1ccccc1			> 100
CC(C)c1cc(C(C)C)c(S(=O)(=O)NNC(=O)C(=O)NNS(=O)(=O)c2c(C(C)C)cc(C(C)C)cc2C(C)C)c(C(C)C)c1		with preincubation	4.25
CC1(C)O[C@H]2CC(=O)OC[C@]23[C@H]2CC[C@@]4(C)[C@H](c5ccoc5)OC(=O)[C@H]5O[C@]54[C@]2(C)C(=O)C[C@@H]13			1060
C#CCN(C)c1nc(NCCCC2CCN(Cc3ccccc3)CC2)c(C#N)cc1C#N			0.00619
O=C(CNC(=S)NN=Cc1ccc([N+](=O)[O-])cc1)c1ccc([N+](=O)[O-])cc1			446
O=C(NCCN1CCN(Cc2ccccc2)CC1)c1cc2cccc(O)c2o1			20
Cc1c(C(=O)[C@H]2[C@H](c3c[nH]c4ccc(Br)cc34)CN(C)[C@]23C(=O)Nc2cc(Cl)ccc23)cnn1-c1ccccc1			27.8
CC=C1[C@H]2C=C(C)C[C@]1(N(C)C)c1ccc(=O)[nH]c1C2			0.61
CCOc1ccc(C=NNC(=S)NCC(=O)c2ccccc2O)cc1			420
Cc1c(C(=O)[C@H]2[C@H](c3c[nH]c4ccccc34)[C@H]3CSCN3[C@]23C(=O)Nc2cc(Cl)ccc23)cnn1-c1ccccc1			> 100
C#CCNC(=O)c1cc2ccc(N(CC)CC)cc2oc1=O	pH 7.6		> 50
CC=C1[C@H]2C=C(C)C[C@]1(N)c1cc(I)c(=O)[nH]c1C2			14.1
COP(=O)(OC)OC(C)=C1CCOC1=O	pH 8		> 1000
CC=C1[C@H]2C=C(C)C[C@]1(N)c1cc(OCC)c(=O)[nH]c1C2			0.22
COc1cccc2cc(C(=O)NCCN3CCN(Cc4ccccc4)CC3)oc12			4
CC=C1[C@H]2C=C(C)C[C@]1(N)c1cc(N)c(=O)[nH]c1C2			0.32
Cc1c(C(=O)[C@H]2[C@H](c3cn(C)c4ccccc34)[C@H]3CSCN3[C@]23C(=O)Nc2ccccc23)cnn1-c1ccccc1			> 100
CC=C1[C@H]2C=C(C)C[C@]1(N)c1cc(OC)c(=O)[nH]c1C2			0.16
C#CCN(C)c1nc(NCCCCC2CCN(Cc3ccccc3)CC2)c(C#N)c(-c2ccccc2)c1C#N			0.023
